Results on eight compounds are retold here after ChEMBL document CHEMBL1156507, “The M18 aspartyl aminopeptidase of the human malaria parasite Plasmodium falciparum” (J Biol Chem, 2007).

Test system in the first test: not listed separately
The experiment in a line: Binding affinity against recombinant Plasmodium falciparum D10 M18AAP. The essentials: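 Recombinant His6-tagged PfM18AAP was expressed in baculovirus-infected Sf9 cells and purified on Ni-NTA-agarose. Enzyme (60 nM) was preincubated 30 min in 50 mM Tris-HCl, pH 7.5, then added to the fluorogenic substrate H-Asp-NHMec. Initial hydrolysis rates were read by fluorescence (ex 370 nm, em 460 nm) with inhibitor present.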
`N[C@@H](CCC(=O)O)P(=O)(O)O`: the Ki is 0.34 µM.

In the case of `NC(CCP(=O)(O)O)P(=O)(O)O` (centres undefined), the Ki stood at 4.4 µM.

For `CP(=O)(O)C(N)CC(=O)O` (centres undefined), the Ki worked out at 395 µM.

As to `CC(CP(=O)(O)C(N)CC(=O)O)C(=O)O` (centres undefined), the Ki was determined as 183 µM.

For the compound `NC(CCCC(=O)O)P(=O)(O)O` (centres undefined), the Ki amounted to 105 µM.

Take `NC(CC(=O)O)P(=O)(O)O` (centres undefined): the Ki was 27 µM.

`CC(CP(=O)(O)C(N)CCC(=O)O)C(=O)O` (centres undefined): the Ki was 42.7 µM.

For the compound `NC(CCC(=O)O)P(=O)(O)c1ccccc1` (centres undefined), the Ki was over 2000 µM.

The next test deals with Plasmodium falciparum. In words: Binding affinity against recombinant Plasmodium falciparum D10 M18AAP at 1.83 mM. The essentials:
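Phosphonic/phosphinic amino-acid analogues and phosphinate dipeptides tested on rPfM18AAP in the fluorogenic assay: initial rate of H-Asp-NHMec hydrolysis (ex 370/em 460 nm) at pH 7.5, enzyme preincubated 30 min in 50 mM Tris-HCl; inhibited rates compared with an enzyme-plus-substrate control.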
As for `NC(CCC(=O)O)P(=O)(O)c1ccccc1` (centres undefined), the Activity was determined as 20%.

A word on the Ki: it is the equilibrium dissociation constant of an inhibitor or competing ligand from its target.
